Measurements reported in ChEMBL document CHEMBL4304816, “A Novel Biphenyl-based Chemotype of Retinoid X Receptor Ligands Enables Subtype and Heterodimer Preferences” (ACS Med Chem Lett, 2019).
The source made the active and inactive calls. The rule behind the calls is not given here.

Assays:
Type in all cases: cell-based
[1] = molecular target: T1, Retinoic acid receptor beta (Homo sapiens) (UniProt P10826); assay: Agonist activity at Gal4-LBD fused RARbeta (unknown origin) expressed in HEK293T cells at 20 uM after 14 to 16 hrs by dual-Glo luciferase assay
T1 sequence (whole entry): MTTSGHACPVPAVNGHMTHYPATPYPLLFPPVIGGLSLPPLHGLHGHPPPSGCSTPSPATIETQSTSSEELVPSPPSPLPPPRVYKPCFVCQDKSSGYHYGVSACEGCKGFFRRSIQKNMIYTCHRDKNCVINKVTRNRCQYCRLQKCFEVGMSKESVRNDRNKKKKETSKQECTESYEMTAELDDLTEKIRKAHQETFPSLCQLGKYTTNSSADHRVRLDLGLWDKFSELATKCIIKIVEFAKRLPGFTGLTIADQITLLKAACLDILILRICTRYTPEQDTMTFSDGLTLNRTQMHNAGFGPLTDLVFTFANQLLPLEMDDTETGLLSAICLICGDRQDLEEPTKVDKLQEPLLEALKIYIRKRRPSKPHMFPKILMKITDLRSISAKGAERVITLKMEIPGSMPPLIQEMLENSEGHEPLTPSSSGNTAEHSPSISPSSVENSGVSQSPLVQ
Procedure, shortened: (§1)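 Gal4-hybrid reporter gene selectivity panel of related nuclear receptors (PPARα/β/γ, RARα/β/γ) in HEK293T cells. Activity is read as mean fold activation versus 0.1% DMSO vehicle, n ≥ 2.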

[2] = molecular target: T2, Peroxisome proliferator-activated receptor gamma (Homo sapiens) (UniProt P37231); assay: Agonist activity at Gal4-LBD fused PPARgamma (unknown origin) expressed in HEK293T cells at 20 uM after 14 to 16 hrs by dual-Glo luciferase assay; procedure, shortened: as §1
T2 sequence (whole entry): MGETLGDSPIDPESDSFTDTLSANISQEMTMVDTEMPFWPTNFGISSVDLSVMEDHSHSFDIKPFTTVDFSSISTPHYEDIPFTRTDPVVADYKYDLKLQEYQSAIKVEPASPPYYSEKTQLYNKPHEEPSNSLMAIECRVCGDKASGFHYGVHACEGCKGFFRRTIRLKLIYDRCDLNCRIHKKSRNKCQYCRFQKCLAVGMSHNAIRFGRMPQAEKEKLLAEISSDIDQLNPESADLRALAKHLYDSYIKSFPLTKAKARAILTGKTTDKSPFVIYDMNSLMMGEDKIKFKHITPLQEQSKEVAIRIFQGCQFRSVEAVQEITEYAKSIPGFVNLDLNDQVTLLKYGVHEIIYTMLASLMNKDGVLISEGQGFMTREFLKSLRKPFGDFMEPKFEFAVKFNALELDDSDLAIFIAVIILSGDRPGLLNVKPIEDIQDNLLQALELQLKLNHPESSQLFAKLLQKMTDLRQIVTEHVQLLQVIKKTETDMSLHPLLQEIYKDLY

[3] = molecular target: T3, Peroxisome proliferator-activated receptor delta (Homo sapiens) (UniProt Q03181); assay: Agonist activity at Gal4-LBD fused PPARbeta (unknown origin) expressed in HEK293T cells at 20 uM after 14 to 16 hrs by dual-Glo luciferase assay; procedure, shortened: as §1
T3 sequence (whole entry): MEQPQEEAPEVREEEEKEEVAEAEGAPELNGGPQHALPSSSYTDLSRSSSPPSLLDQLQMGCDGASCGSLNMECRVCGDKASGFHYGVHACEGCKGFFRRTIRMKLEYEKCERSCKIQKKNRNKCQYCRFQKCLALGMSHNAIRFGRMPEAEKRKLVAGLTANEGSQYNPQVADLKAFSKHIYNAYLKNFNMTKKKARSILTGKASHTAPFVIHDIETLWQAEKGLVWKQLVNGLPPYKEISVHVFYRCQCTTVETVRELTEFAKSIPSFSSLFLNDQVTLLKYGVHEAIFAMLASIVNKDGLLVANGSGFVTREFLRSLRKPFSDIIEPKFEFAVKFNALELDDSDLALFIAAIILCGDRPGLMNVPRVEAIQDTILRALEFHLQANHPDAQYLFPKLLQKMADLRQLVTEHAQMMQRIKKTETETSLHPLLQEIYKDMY

[4] = molecular target: T4, Retinoic acid receptor RXR-alpha (Homo sapiens) (UniProt P19793); assay: Agonist activity at Gal4-LBD fused RXRalpha (unknown origin) expressed in HEK293T cells assessed as fold activation at 10 uM after 14 to 16 hrs by dual-Glo luciferase assay relative to untreated control
T4 sequence (whole entry): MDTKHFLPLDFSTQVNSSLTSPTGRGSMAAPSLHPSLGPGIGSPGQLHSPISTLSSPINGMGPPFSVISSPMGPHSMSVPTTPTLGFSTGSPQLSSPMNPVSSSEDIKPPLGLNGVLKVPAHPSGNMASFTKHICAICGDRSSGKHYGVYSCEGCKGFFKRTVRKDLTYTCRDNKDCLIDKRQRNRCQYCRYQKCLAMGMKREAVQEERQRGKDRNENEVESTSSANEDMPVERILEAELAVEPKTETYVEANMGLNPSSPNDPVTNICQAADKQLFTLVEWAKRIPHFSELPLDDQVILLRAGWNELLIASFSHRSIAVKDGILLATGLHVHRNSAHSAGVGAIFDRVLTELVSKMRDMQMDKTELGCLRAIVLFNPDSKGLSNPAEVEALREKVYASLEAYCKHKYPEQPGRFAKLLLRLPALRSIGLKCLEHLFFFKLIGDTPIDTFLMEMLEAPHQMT
Procedure, shortened: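 Gal4-hybrid RXRα/β/γ reporter gene assays in HEK293T cells. Fold activation is the maximal fold activation versus 0.1% DMSO.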

[5] = Agonist activity at full-length human RXR/LXR expressed in HEK293T cells at 10 uM after 14 to 16 hrs by dual-glo luciferase reporter gene assay relative to untreated control; settings: HEK-293T, read-out: Activity
Procedure, shortened: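 RXR:LXR or RXR:PPARγ heterodimer reporter assay with test compound alone. Activation expressed relative to 0.1% DMSO vehicle. Three independent experiments, each in duplicate; mean reported.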

[6] = molecular target: T4, Retinoic acid receptor RXR-alpha (Homo sapiens); assay: Agonist activity at Gal4-LBD fused RXRalpha (unknown origin) expressed in HEK293T cells at 0.1 to 3 uM after 14 to 16 hrs in presence of RXR antagonist HX531 by dual-Glo luciferase reporter gene assay
Homo sapiens [7] = organism: Homo sapiens; assay: Agonist activity at full-length human PPARgamma/RXR expressed in HEK293T cells at 10 uM after 14 to 16 hrs in presence of 1 uM rosiglitazone by dual-glo luciferase reporter gene assay relative to rosiglitazone
Procedure, shortened: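 RXR:PPARγ heterodimer reporter assay run with reference PPARγ agonist rosiglitazone (1 μM) co-applied. Read-out is mean relative synergistic activation, from three independent experiments each run in duplicate.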

Homo sapiens [8] = organism: Homo sapiens; assay: Agonist activity at full-length human PPARgamma/RXR expressed in HEK293T cells at 10 uM after 14 to 16 hrs by dual-glo luciferase reporter gene assay relative to untreated control
Procedure, shortened: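 RXR:PPARγ heterodimer reporter assay in HEK293T cells with test compound alone. Mean relative activation is taken versus 0.1% DMSO, from three independent experiments each run in duplicate.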

## Cc1cc(-c2ccc(C(=O)O)cc2)cc(C(C)(C)C)c1
[1]
  Activity: Active
[2]
  Activity: Active
[3]
  Activity: Active

## Cc1cc(-c2cc(C(C)(C)C)cc(C(C)(C)C)c2)ccc1C(=O)O
[4]
  fold change (FC): 3

## Cc1cc(-c2cc(C(F)(F)F)cc(C(F)(F)F)c2)ccc1CC(=O)O
[5]
  activity at 10 µM: 63%
[6]
  Activity: inactive
Homo sapiens [7]
  Activity: 84%
Homo sapiens [8]
  Activity: 139%
